High-throughput results deposited in PubChem BioAssay by several laboratories.
Tb MetRS inh = T. brucei MetRS inhibitors, primary screen, biochemical, luminescence; methionyl-tRNA synthetase (Trypanosoma brucei brucei); purified T. brucei MetRS, ATP depletion, Kinase-Glo luminescence; inhibition, % at 11.9 µM; actives 0.4% (n = 360,000);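 active = inhibition above a per-plate cutoff of the control wells' mean inhibition plus 3 SD, cut at about 5.5% in these data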
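Material – parasite MetRS enzyme · Medium – HEPES-MgCl2-KCl buffer plus DTT, spermine, BSA, pyrophosphatase · Reagent – ATP, methionine and E. coli bulk tRNA substrates · Times – 15 min enzyme-compound preincubation, 2 h reaction, 10 min detection, 25 °C · Measured by – luminescence of leftover ATP · Evaluation – percent inhibition relative to median high and low control wells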
AHR activator = AHR activators, primary screen, cell-based, luminescence, luciferase reporter, human; AID 2796, 2010; actives 2.5% (n = 320,000); AHR-responsive luciferase reporter cells; activation, % at 5 µM; Aryl hydrocarbon receptor (Homo sapiens), P35869; in the data active = activation above about 47%
AI-2 QS mod = Vibrio harveyi AI-2 quorum sensing modulators, primary screen, JMH597 strain, luminescence/OD600 ratio | Vibrio harveyi JMH597 AI-2 luminescence/OD600 ratio, 9 h; stronger effect = lower value; strain lacks LuxN and CqsS sensors; 0 = neutral-control median | activity change, % at 7.5 µM | actives 0.4% (n = 300,000) | AID 2094, 2009; in the data active = activity change below about -75%, passing the limit was not always enough;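 also: luminescence divided by OD600 gain over 9 h not by final OD600 alone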
m5-HT2A agonist = mouse Htr2a agonists via beta-arrestin recruitment, primary screen, cell-based, luminescence. activation, % at 7.6 µM. 5-hydroxytryptamine receptor 2A (Mus musculus), P35363. CHO-K1 mHTR2A beta-arrestin complementation; percent of 30 µM serotonin response. actives 0.66% (n = 360,000);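 active = activation above a run cutoff, the mean activation of all tested compounds plus 3 SD, cut at about 14% in these data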
Target sequence (P35363 whole entry, looked up): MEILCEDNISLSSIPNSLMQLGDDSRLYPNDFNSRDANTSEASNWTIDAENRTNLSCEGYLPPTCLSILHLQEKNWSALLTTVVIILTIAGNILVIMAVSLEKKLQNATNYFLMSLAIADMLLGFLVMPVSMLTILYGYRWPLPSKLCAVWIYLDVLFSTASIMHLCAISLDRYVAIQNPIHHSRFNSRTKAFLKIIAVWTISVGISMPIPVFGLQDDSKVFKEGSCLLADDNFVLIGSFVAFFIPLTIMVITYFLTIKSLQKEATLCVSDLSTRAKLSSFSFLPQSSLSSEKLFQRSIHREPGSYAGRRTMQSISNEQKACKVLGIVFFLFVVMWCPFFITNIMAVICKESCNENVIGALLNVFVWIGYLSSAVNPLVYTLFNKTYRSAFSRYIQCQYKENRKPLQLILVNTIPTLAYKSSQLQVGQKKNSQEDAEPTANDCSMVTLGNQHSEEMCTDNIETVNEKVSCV
MsrA act = bovine MsrA enzyme activators, primary screen, biochemical, absorbance, HTS; purified bovine MsrA, absorbance read-out; actives 0.3% (n = 360,000); Methionine sulfoxide reductase A (Bos taurus); activation, % at 10.6 µM; AID 602163, 2012; in the data active = activation above about 7.5%
MsrA inh = bovine MsrA enzyme inhibitors, primary screen, biochemical, absorbance, HTS; Methionine sulfoxide reductase A (Bos taurus); actives 0.75% (n = 360,000); AID 651718, 2012; inhibition, % at 15.5 µM; purified bovine MsrA, absorbance read-out; in the data active = inhibition above about 4.5%
Of the large screens only hits and unclear results are named; the others gave an inactive call. Most compounds without a hit are left out; they make up all but 4.4% or so of the library.

COc1cc(NC(=O)c2ccno2)cc(C(=O)Nc2cccc(C(F)(F)F)c2)c1	AHR activator 64
Cc1ccc(C(=O)Nn2cnc3scc(-c4cccs4)c3c2=O)c(O)c1	AHR activator 60
CCCCCCCCN1C(=O)[C@@H](CC(=O)NCc2cccc3ccccc23)C[C@@]2(C(=O)OC)C1=C[C@H](C1CCCC1)O[C@@H]2C	none (no result: Tb MetRS inh, AHR activator, AI-2 QS mod, m5-HT2A agonist, MsrA act)
O=C(N/N=C/c1c[nH]c2ccccc12)c1ccc2c(c1)OCCO2	AHR activator 48.3
O=C(CN1C(=O)c2cccc([N+](=O)[O-])c2C1=O)N1CCN(S(=O)(=O)c2ccccc2)CC1	none (no result: AI-2 QS mod)
CCc1ccccc1NC(=O)Nc1cccs1	AHR activator 50.0
O=C(Nc1nnc(C2CCCCC2)s1)c1cccs1	AHR activator 76.5
O=C(c1ccccc1)N(c1ccccc1)c1nccc2ccccc12	none (no result: AHR activator, AI-2 QS mod)
Nc1n[nH]c(C2CC2)c1N=Nc1ccc(Cl)c(Cl)c1	AHR activator 96.4
O=C(/C=C/c1ccc(O)cc1)c1ccc(O)cc1O	AHR activator 66
C[C@H]1CN(C(=O)OC(C)(C)C)CCN1c1ccc(N2CC[C@H](O)C2)c(C#N)c1	none (no result: Tb MetRS inh, AHR activator, AI-2 QS mod, m5-HT2A agonist, MsrA act)
CCCc1cc(C(=O)Nc2cc(OC)c(Cl)cc2OC)no1	AHR activator 62.0
COc1cc(CC(=O)Nc2c(-c3ccccc3)[nH][nH]c2=O)cc(OC)c1	none (no result: AHR activator, AI-2 QS mod, MsrA act)
Cc1c(C(=O)NCc2ccccn2)oc2ccc(Br)cc12	AHR activator 48
O=C(Nc1ccc(F)cc1)Nc1ccc2ccccc2n1	none
Cc1nnc2nc(N)[nH]n2c1=O	none (no result: Tb MetRS inh, AHR activator, AI-2 QS mod, m5-HT2A agonist, MsrA act)
Cc1nonc1C(=O)N/N=C/c1ccc([N+](=O)[O-])o1	AI-2 QS mod -96.2
COc1cc(NC(=O)Cc2ccc(S(=O)(=O)N3CCOCC3)s2)c(OC)cc1Cl	none
O=C(c1ccc(Cl)cc1)N1CCN(c2ccc(F)cc2)CC1	AHR activator 58
CCn1c2ccccc2c2cc(NC(=O)CN(C)CC(=O)Nc3ccc(N4CCOCC4)cc3)ccc21	none
COc1ccccc1N1CCN(C(=O)c2cccc(S(=O)(=O)N3CCCCCC3)c2)CC1	none (no result: AI-2 QS mod)
CN1CCCCC(NC(=O)c2cccc([N+](=O)[O-])c2)C1=O (centres undefined)	none (no result: Tb MetRS inh, AHR activator, AI-2 QS mod, m5-HT2A agonist, MsrA act)
CCC(Oc1ccccc1)C(=O)OCC(=O)Nc1sccc1C(N)=O (centres undefined)	none (no result: AI-2 QS mod)
COc1cccc(NC(=O)Cn2nnc(C(=O)NCCc3ccccc3)c2N)c1	none
COc1cccc(-c2nnc(-c3ccco3)o2)c1	AHR activator 51
S=C(NCc1ccco1)Nc1cc(-c2ccccc2)[nH]n1	AHR activator 74, AI-2 QS mod -81
CC(C)(C)S(=O)(=O)N1C[C@@H]2CC(=O)C=C2[C@H]1CCO	none (no result: Tb MetRS inh, AHR activator, AI-2 QS mod, m5-HT2A agonist, MsrA act)
Cc1[nH]c2ccc(Br)cc2c(=O)c1CN1CCOCC1	Tb MetRS inh 35
Nc1ncnc2c1ncn2C1OC(C(=O)NC2CC2)C(O)C1O (centres undefined)	none (no result: AI-2 QS mod)
CCN1/C(=C/C(C)=C/c2sc3ccccc3[n+]2CC)Sc2ccccc21	AI-2 QS mod -170.1
CC[n+]1ccc(/C=C/c2ccc(N(C)C)cc2)c2ccccc21	none (no result: AHR activator, AI-2 QS mod)
O=C(NNC(=O)c1ccccc1O)c1cc2ccccc2o1	AHR activator 68
Cc1[nH]c2ccccc2c1CC(=O)Nc1ccc(Nc2cccnc2)c(-c2ccc(-c3ccccc3)cc2F)c1	none (no result: Tb MetRS inh, AHR activator, AI-2 QS mod, m5-HT2A agonist, MsrA act)
COc1ccccc1Nc1nc(NCCC(C)C)nc(N)c1[N+](=O)[O-]	AHR activator 48.9
Cc1oc2ccc(OS(C)(=O)=O)cc2c1C(=O)OC(C)C	none
O=C(NNc1c2ccccc2nc2ccccc12)c1ccccc1O	AHR activator 129
Cc1ccc(S(=O)(=O)NCC2CCN(C(=O)C(=O)c3cc4ccccc4o3)CC2)cc1	none (no result: Tb MetRS inh, AHR activator, AI-2 QS mod, m5-HT2A agonist, MsrA act)
Cc1ccc(NC2CCCN(C(=O)CCc3scnc3C)C2)cc1C (centres undefined)	AHR activator 50
O=C(CC1Nc2ccccc2NC1=O)NCc1cccnc1 (centres undefined)	AHR activator 49
COc1ccc(C(C)=O)cc1CN1C(=O)NC(c2ccccc2)(c2ccccc2)C1=O	none
Cc1ncc(CO)c(CNc2ccc(Oc3ccccc3)cc2)c1O	AI-2 QS mod -87.4 (no result: AHR activator)
Cc1[nH]c2ccccc2c1C1C(c2ccccc2)=NN=C(C(C)C)N1O (centres undefined)	none
CCOC(=O)N1CCN(S(=O)(=O)c2ccc(C(=O)NNc3nc4c(C)cc(C)cc4s3)cc2)CC1	AHR activator 47.5
Oc1cccc(C=Nc2cccc3ccccc23)c1O	AHR activator 51
COC(=O)c1ccc(NC(=O)CCN2C(=O)NC(C)(C)C2=O)cc1	none (no result: AI-2 QS mod)
c1ccc(NCc2cccnc2)cc1	none (no result: AI-2 QS mod)
CCc1ccc(C(=O)Nc2nc3ccccc3[nH]2)cc1	AHR activator 51.1 (no result: AI-2 QS mod)
CNC(=O)NNC(=O)c1csc(Cc2c(Cl)sc3ccc(Cl)cc23)n1	AHR activator 47.1 (no result: AI-2 QS mod)
COc1cccc(CNc2cnc3ccccc3c2)c1O	none
COc1c2ccoc2c(OC[C@@H](O)C(C)(C)O)c2oc(=O)ccc12	AHR activator 50.4
CCCOc1ccccc1NC(=O)c1ccc([N+](=O)[O-])cc1	AHR activator 64
CN(CCC#N)C(=O)COC(=O)[C@H](Cc1ccccc1)N1C(=O)c2ccccc2C1=O	AHR activator 54
O=C(O)CCNc1cc(N2CCN(C(=O)c3ccco3)CC2)c2noc3c2c1C(=O)c1ccccc1-3	AHR activator 57
O=C(CCN1CCOCC1)Nc1cc(C(=O)Nc2ccc(Cl)cc2)ccc1N1CC2CC(C1)c1cccc(=O)n1C2 (centres undefined)	none
N#Cc1cccc(NC(=O)CN2C(=O)NC3(CCCCCC3)C2=O)c1	none (no result: AI-2 QS mod)
Cc1ccc2oc(C(=O)N3CCC(O)(c4ccccc4)CC3)c(C)c2c1	none
CCCN(Cc1nnc(-c2ccccc2Cl)o1)C(=O)c1oc2ccccc2c1C	none
Cc1cccc(-c2nnc(NC(=O)c3cccs3)s2)c1	AHR activator 48
O=C(c1ccc(Cl)cc1)N(Cc1ccco1)C1CCS(=O)(=O)C1 (centres undefined)	none
Cc1ccc(NC(=O)c2ccc3snnc3c2)cc1	AHR activator 63
O=C(CSc1n[nH]c(-c2cccs2)n1)NCc1ccc2c(c1)OCO2	AHR activator 57.9
CN(Cc1ccon1)Cc1cn[nH]c1-c1ccc(-c2ccccc2)cc1	AHR activator 52.4
Cc1cccc(NC(=O)CSCC(=O)N2CCN(C(=O)c3ccco3)CC2)c1	none (no result: AI-2 QS mod)
COC(=O)C1=C(C)N(Cc2ccccc2C(F)(F)F)C(=NCC2CC2)NC1c1ccc(C(F)(F)F)cc1 (centres undefined)	none (no result: Tb MetRS inh, AHR activator, AI-2 QS mod, m5-HT2A agonist, MsrA act)
